Active and inactive are the calls of the source. The rule behind the calls is not given here.
What was measured:
GM15850 [1] = assay: Protection against DEM-induced loss of mitochondrial membrane potential in human GM15850 cells at 5 uM after 16 hrs using TMRM/JC-1 staining by flow cytometry analysis relative to control; format: functional
How it was run: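 FRDA lymphocytes were pretreated with compound for 16 h, then given 5 mM DEM for 140 min. Cells were washed twice with PBS and stained with 250 nM TMRM in PBS-glucose for 15 min at 37 °C in the dark. Flow cytometry read the FL2-H channel (488 nm excitation), 10 000 events, with FCCP as the depolarized control. Result is the % of cells with intact Δψm (top right quadrant). Mean ± SEM of three experiments in duplicate.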

[2] = Antioxidant activity in human GM15850 cells assessed as inhibition of glutathione depletion-induced lipid peroxidation at 5 uM after 16 hrs using C11-BODIPY581/591 by FACS analysis relative to control; format: functional; parameters: scale not given: the % may be the effect or the level left
How it was run: (§1)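 FRDA lymphocytes at 5 × 10⁵ cells/mL received compound (5 or 10 μM final) for 16 h at 37 °C. Cells were loaded with 1 μM C11-BODIPY581/591 in phenol red-free RPMI for 30 min in the dark, then stressed with 5 mM DEM for 2 h. After washing, green (oxidized) fluorescence was read by FACS, 10 000 events. Scavenging % = [(100 − % mean)/(100 − % mean of untreated control)] × 100. Duplicates, three independent experiments.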

GM15850 [3] = assay: Cytoprotective activity in human GM15850 cells assessed as glutathione depletion-induced reduction of cell viability at 5 uM after 17 hrs by trypan blue exclusion assay relative to control; format: functional
How it was run: (§2)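 FRDA lymphocytes were grown in RPMI 1640 with 15% fetal calf serum and 2 mM glutamine. Cells seeded at 5 × 10⁵ cells/mL were preincubated with compound for 17 h at 37 °C, then given 5 mM DEM for a further 6 h. Viability was scored by 0.4% trypan blue exclusion on a hemacytometer, counting at least 500 cells per group. Values are % of the untreated control (100%). Mean ± SEM, n = 3.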

GM15850 [4] = assay: Antioxidant activity in human GM15850 cells assessed as inhibition of glutathione depletion-induced ROS production at 5 uM after 16 hrs using DCFH-DA staining by flow cytometry analysis; format: functional, cell-based
How it was run: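 FRDA lymphocytes (5 × 10⁵ cells in 1 mL) were pretreated with compound for 16 h at 37 °C in 5% CO2. GSH was then depleted with 5 mM diethyl maleate for 80 min. Cells were washed and loaded with 10 μM DCFH-DA in PBS with 20 mM glucose for 20 min at 37 °C in the dark. DCF was measured by flow cytometry (488 nm, FL1-H), 10 000 events. Two experiments in duplicate, mean ± SEM.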

CCRF-CEM = assay: Antioxidant activity in human CEM cells assessed as inhibition of glutathione depletion-induced ROS production at 5 uM after 16 hrs using DCFH-DA staining by flow cytometry analysis; format: functional, cell-based
How it was run: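 CEM leukemia lymphocytes (5 × 10⁵ cells in 1 mL) were given compound for 16 h at 37 °C in 5% CO2. They were then exposed to 5 mM diethyl maleate for 40 min to deplete GSH. After a PBS wash they were stained with 10 μM DCFH-DA in PBS with 20 mM glucose for 20 min at 37 °C in the dark. DCF fluorescence was read by flow cytometry (488 nm excitation, FL1-H), 10 000 events. Mean ± SEM of two experiments, each in duplicate.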

[5] = Antioxidant activity in human GM15850 cells assessed as inhibition of glutathione depletion-induced lipid peroxidation at 10 uM after 16 hrs using C11-BODIPY581/591 by FACS analysis relative to control; format: functional; parameters: scale not given: the % may be the effect or the level left; how it was run: as §1
GM15850 [6] = assay: Cytoprotective activity in human GM15850 cells assessed as glutathione depletion-induced reduction of cell viability at 0.125 uM after 17 hrs by trypan blue exclusion assay relative to control; format: functional; how it was run: as §2
GM15850 [7] = assay: Cytoprotective activity in human GM15850 cells assessed as glutathione depletion-induced reduction of cell viability at 0.25 uM after 17 hrs by trypan blue exclusion assay relative to control; format: functional; how it was run: as §2
GM15850 [8] = assay: Cytoprotective activity in human GM15850 cells assessed as glutathione depletion-induced reduction of cell viability at 2.5 uM after 17 hrs by trypan blue exclusion assay relative to control; format: functional; how it was run: as §2

Row | SMILES | Activity (GM15850 [1]) | Activity [2] | Activity (GM15850 [3]) | Activity (GM15850 [4]) | Activity (CCRF-CEM) | Activity [5] | Activity (GM15850 [6]) | Activity (GM15850 [7]) | Activity (GM15850 [8])
1 | CCCCCCCCCCCCCC1=C(OC)C(=O)C=C(NCCCC(=O)O)C1=O | 60% | 41% | 74% | Active | Active | 51% | – | – | –
2 | CCCCCCCCCCCCCC1=C(O)C(=O)C=C(NCCCC(=O)OC(C)(C)C)C1=O | 40% | 26% | 50% | Active | Active | 37% | – | – | –
3 | CCCCCCCCCCCCCC1=C(OC)C(=O)C=C(NCCCC(=O)OC(C)(C)C)C1=O | 85% | 72% | 93% | Active | Active | 86% | 48% | 58% | 84%
4 | CCCCCCCCCCCCCC1=C(O)C(=O)C=C(NCCCC(=O)O)C1=O | 27% | 8% | 36% | Active | Active | 24% | – | – | –
